# Sampled rows, rich in hits. Any-hit rate of the full collection: about 5.8%.
# WT yeast gro inh = growth inhibition of WT yeast, mitochondrial fusion screen | inhibition, % at 10 µM | mitochondrial fusion phenotypic screen, WT strain | 190,000 compounds, 2.1% hits; in the data active = inhibition above about 58%; tested in S. cerevisiae
# 14-3-3 Bad PPI = disrupts binding of bovine 14-3-3 zeta to phospho-Bad peptide; P63103; TR-FRET 14-3-3zeta/Dy647-pBad peptide displacement, 1 h; inhibition, % at 21.7 µM; 220,000 compounds, 0.71% hits; AID 781;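 active = inhibition above about 70%, limit read from the data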;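 also: 0% = full 14-3-3 plus peptide FRET controls and 100% = background without 14-3-3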
# Target sequence (P63103 whole entry, looked up): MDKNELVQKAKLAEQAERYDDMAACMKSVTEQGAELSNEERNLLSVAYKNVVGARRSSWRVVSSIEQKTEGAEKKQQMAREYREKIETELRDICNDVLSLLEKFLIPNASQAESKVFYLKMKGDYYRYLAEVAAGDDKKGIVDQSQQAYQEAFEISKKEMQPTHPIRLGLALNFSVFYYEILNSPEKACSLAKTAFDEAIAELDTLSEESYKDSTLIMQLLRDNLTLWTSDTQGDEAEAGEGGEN
# ROMK mod = human ROMK K+ channel modulation, primary screen; Tet-inducible ROMK, thallium flux fluorescence; actives lie on both sides; B-score at 10 µM; 130,000 compounds, 2% hits; P48048;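 active = signal ratio slope over the read window, or its plate-corrected B-score, at least 3 SD from the plate mean, either direction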;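 also: B-score of the F/F0 ratio slope over 7 to 12 s after thallium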
# KCC2 mod = modulates chloride dependent transport by human KCC2; 190,000 compounds, 2.2% hits; KCC2 cells, thallium flux FluoZin-2 fluorescence; B-score of Tl+ flux slope (higher = more flux/activation; lower = inhibition) at 10 µM; Q9H2X9;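 active = thallium flux slope and its plate-corrected score both differing from the plate sample mean at a set confidence after two filtering rounds, in either direction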;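 also: slope of fluorescence scaled to starting intensity during 10 to 20 s after thallium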
# p47phox inh = p47phox (human) inhibition; inhibition, % at 24.7 µM; p47phox/p22phox peptide binding, fluorescence polarization, 2 h; 220,000 compounds, 0.53% hits; AID 1274; P14598;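 active = inhibition above about 30%, limit read from the data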;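 also: 0% = p47phox with labelled peptide and 100% = labelled peptide alone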
# RBBP9 inhibitor = human RBBP9 hydrolase inhibition; O75884; recombinant RBBP9, FP-Rh probe fluorescence polarization; inhibition, % at 7.94 µM; 220,000 compounds, 0.2% hits;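 active = inhibition above the campaign mean of all tested compounds plus 3 SD, cut at about 14% in these data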;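 also: plate controls were DMSO wells with RBBP9 for no effect and wells lacking RBBP9 protein for full effect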
# Target sequence (O75884 whole entry, looked up): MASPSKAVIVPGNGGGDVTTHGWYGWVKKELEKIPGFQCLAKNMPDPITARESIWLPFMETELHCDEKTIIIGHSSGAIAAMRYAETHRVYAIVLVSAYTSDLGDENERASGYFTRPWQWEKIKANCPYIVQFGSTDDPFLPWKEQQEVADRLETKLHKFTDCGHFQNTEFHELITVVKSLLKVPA
#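 Test system: recombinant human RBBP9; Timing: 30 min then 45 min, 25 °C; Detection: fluorescence polarization; Control set: RBBP9 with DMSO as uninhibited control, no-protein wells as full inhibition; Compound dosing: one concentration, 7.94 µM nominal, 0.794% DMSO; Probe or stimulus: FP-Rh activity-based probe, 375 nM before mixing.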
# Active calls of the source: *; nt = no result given; [ ] = remark or other dose.
SMILES,WT yeast gro inh,14-3-3 Bad PPI,ROMK mod,KCC2 mod,p47phox inh,RBBP9 inhibitor
O=C(/C=C/Nc1ccc(Oc2ccccc2)cc1)c1ccco1,25,-16,0.083,0.37,-5,-6
CCCCCCCCCc1nc2sc3c(c2c(=O)n1NC(=O)c1ccc([N+](=O)[O-])cc1)CC(C)(C)OC3,64*,14,1.4,0.046,-13,-4
COc1ccc(CC(=O)N2CCOCC2)cc1OC,87*,-3,nt,1.6,-11,-6
Cc1cc(C)cc(Oc2ccccc2CO)c1,-6,-4,-0.094,-0.63,33*,-6
Cc1cc(C)nc(NC(=O)/C=C/c2ccccc2Cl)c1,64*,4,nt,0.057,-7,-6
COc1ccccc1NC(=O)C(=O)NNC(=O)c1ccco1,-3,2,1.8,8.3*,0,-8
CC(C)c1ccc(OCc2ccc(C(=O)NN3CCN(C)CC3)o2)cc1,-8,5,0.041,0.37,-1,1
Cc1cc(C)n2cnnc2n1,nt,-2,nt,0.14,-50,-7
Cn1c(=O)c([N+](=O)[O-])c(NCc2ccc3c(c2)OCO3)c2ccccc21,nt,-5,nt,-2,-7,4
O=C(O)CSc1c2c(nc3cc(C(=O)N4CCOCC4)ccc13)CCCC2,3,82*,-0.045,nt,-1,-7
Cc1ccc(N2C(=O)c3ccccc3C2=O)cc1,nt,1,0.25,0.77,-3,-13
COC(=O)c1sc(SC)c(S(=O)(=O)C(C)C)c1N/N=C(\C#N)C(=O)c1ccccc1,nt,-11,nt,-0.97,-2,-5
C=C(C)CSc1nnc(CCCCCNC(=O)OC(C)(C)C)o1,nt,-9,nt,0.59,-2,-3
CC(=O)Nc1cccc(C(=O)N/N=C/c2ccc(C)o2)c1,3,8,-0.78,-0.44,0,-14
C=CCc1cccc(/C=N/NC(=O)CNc2ccccc2)c1O,-11,1,-0.71,0.77,6,-1
O=C(CCCn1c(=O)[nH]c2cc(Cl)ccc2c1=O)NCCCN1CCCC1,3,10,-0.18,0.0027,-3,1
CC(=O)Nc1ccc(NC2=C/C(=N/S(=O)(=O)c3cccs3)c3ccccc3C2=O)cc1,21,20,-0.35,0.94,7,-2
CCOc1cc(C(N)=O)cc(Br)c1OCc1ccccc1,8,-9,-0.67,-0.066,-9,-6
CCn1nc(C(=O)OCC(=O)N2CCc3ccccc32)c2ccccc2c1=O,-6,-15,nt,-3.4*,-11,-6
CCOP(=O)(OCC)C(Nc1cccc(C(F)(F)F)c1)c1ccc(Br)cc1 (stereo unspecified),80*,2,nt,0.2,-19,-2
CCn1c(SCC(=O)N/N=C/C=C/c2ccco2)nnc1-c1ccc(OC)cc1,-6,80*[fluorescence artefact?],nt,-0.75,0,-7
Cc1nn(Cc2c(Cl)cccc2Cl)c(Cl)c1/C=N/NC(=O)c1cccnc1,-24,3,0.79,-1.4,10,-2
Cc1ccccc1C1c2[nH]c3ccccc3c2CCN1Cc1cccn1-c1ncccn1 (stereo unspecified),nt,-4,nt,-0.82,-26,-9
CCn1c(=O)c(=O)[nH]c2cc(C(=O)NC3CC3)ccc21,5,-6,0.78,0.53,-8,-8
O=C(CCCOc1ccccc1)NC(=S)Nc1ccccc1,15,-11,0.11,1.8,-16,-4
SMILES,WT yeast gro inh,14-3-3 Bad PPI,ROMK mod,KCC2 mod,p47phox inh,RBBP9 inhibitor
C=CCc1c(C)[nH]c2c(OC)cccc2c1=S,67*,-5,0,-0.95,21,-13
O=C(Nc1ccccc1C(=O)N/N=C/c1ccncc1)c1ccccc1,77*,-4,-0.55,-0.079,-13,0
Cc1ccc(F)cc1NC(=O)N1c2ccccc2NC(=O)CC1C (stereo unspecified),nt,-1,-0.0061,-1,1,-5
O=C(/C=C/c1ccc(Cl)cc1Cl)NCCSCc1ccccc1,59*,1,-0.79,-3.8,-18,-5
CC(NC(=O)/C(C#N)=C1\N=C(NC(=O)c2cccs2)c2ccccc21)c1ccccc1 (stereo unspecified),1,-36,nt,0.75,-38,2
COc1ccc(-c2nnc3n(CCc4ccccc4)c(=O)c4ccccc4n23)c(OC)c1,98*,16,nt,0.42,3,-4
CCNC(=O)c1c(NC(=O)c2cc(-c3cc(C)ccc3O)n[nH]2)sc2c1CCCC2,-5,45,nt,0.27,52*,-4

# Screens (PubChem)
